Assay outcomes: PubChem BioAssay, several laboratories
Sampled rows, rich in hits. Any-hit rate of the full collection: about 2.6%.
5-HT1A blocker = human 5-HT1a receptor antagonists, primary screen, cell-based, CHO, Ga15 NFAT-bla reporter | 5-hydroxytryptamine receptor 1A (Homo sapiens), P08908 | CHO 5-HT1a Ga15 NFAT-bla reporter, antagonist mode | inhibition, % at 10 µM | 62,000 compounds, 0.68% hits | AID 612, 2007;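 active means inhibition above the mean of all tested compounds plus 3 SD, cut at about 43% in these data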;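 further: receptor stimulated by 5-CT agonist at 100 nM near EC80; beta-lactamase reporter measured by ratiometric fluorescence of a cleavable substrate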
S1P3 ag = human S1P3 receptor agonists, primary screen, cell-based, primary and confirmation, NFAT-BLA reporter; S1P3 NFAT-BLA reporter cells, agonism, FRET ratio; relative to 1 µM S1P, basal subtracted; AID 373, 2006; 60,000 compounds, 0.1% hits; Sphingosine 1-phosphate receptor 3 (Homo sapiens), Q99500; activation, % at 4.5 µM;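 active means activation above the screen-wide mean plus 3 SD, cut at about 4.5% in these data, passing the limit was not always enough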
Target sequence (Q99500 whole entry, looked up): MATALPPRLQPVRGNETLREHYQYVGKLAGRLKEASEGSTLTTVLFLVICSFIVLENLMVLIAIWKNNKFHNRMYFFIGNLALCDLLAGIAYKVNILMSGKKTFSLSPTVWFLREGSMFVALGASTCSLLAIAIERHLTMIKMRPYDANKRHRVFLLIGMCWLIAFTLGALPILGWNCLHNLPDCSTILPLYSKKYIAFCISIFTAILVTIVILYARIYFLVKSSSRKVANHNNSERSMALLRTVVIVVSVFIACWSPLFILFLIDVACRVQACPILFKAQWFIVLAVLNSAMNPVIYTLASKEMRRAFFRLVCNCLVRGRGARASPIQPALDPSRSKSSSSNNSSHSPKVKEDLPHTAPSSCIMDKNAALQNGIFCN
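Assay system: CHO cells stably expressing human S1P3, Gα16 and NFAT-β-lactamase reporter. Timing: overnight plating, 4 h compound 37 °C, 2 h substrate RT. Signal: β-lactamase FRET emission ratio 460/535 nm. Measure: percent activation versus median 1 µM S1P response, basal-subtracted, per plate. Repeats: primary screen single test, confirmation screen in triplicate.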
Ec RNAP inh = E. coli RNAP inhibitors, biochemical; inhibition, %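 (tested at 10 µM)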; 62,000 compounds, 0.2% hits; E. coli RNA polymerase, fluorescence transcription assay; AID 559, 2006; DNA-directed RNA polymerase subunit beta (Escherichia coli (strain K12)), P0A8V2; in the data active means inhibition above about 20%
HTR1E agonist = 5-HT1E receptor agonists, primary screen, cell-based, HTS. AID 574, 2007. 65,000 compounds, 0.69% hits. 5-hydroxytryptamine receptor 1E (Homo sapiens), P28566. activation, % at 6 µM. CHO 5-HT1E Ga15 NFAT-bla reporter, FRET; 0% DMSO wells, 100% control agonist wells;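 active means activation above a set limit, the screen-wide mean activation plus 3 SD, cut at about 8.5% in these data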
5HT1a ag = human 5-HT1a receptor agonists, primary screen, cell-based, CHO, Ga15 NFAT-bla reporter. 5-hydroxytryptamine receptor 1A (Homo sapiens), P08908. CHO 5-HT1a Ga15 NFAT-bla reporter, FRET ratio; 0% basal, 100% maximal reference agonist. activation, % at 10 µM. 65,000 compounds, 0.56% hits;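 active means activation above the screen-wide mean activation plus 3 SD, cut at about 19% in these data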
5HT1E antag = 5-HT1E receptor antagonists, primary screen, cell-based, HTS; 5-hydroxytryptamine receptor 1E (Homo sapiens), P28566; CHO 5-HT1E Ga15 NFAT-bla reporter, FRET, antagonist; inhibition, % at 6 µM; 65,000 compounds, 0.99% hits;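 active means inhibition above a set limit, the mean inhibition across every tested compound plus 3 SD, cut at about 29% in these data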;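 further: signal is the 460 over 535 nm emission ratio of beta-lactamase substrate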
Numbers stand for hits; – = inactive; · = no result given.

SMILES | 5-HT1A blocker | S1P3 ag | Ec RNAP inh | HTR1E agonist | 5HT1a ag | 5HT1E antag
Cc1nc(NC2=NCN(CCc3ccccc3)CN2)nc2ccccc12 | – | – | – | – | – | –
COc1ccc(C2=NO[C@@H]3C(=O)N(c4c(C)cccc4C)C(=O)[C@H]23)cc1OC | – | – | 23.6 | – | – | –
N#C/C(=C(/O)COC(=O)c1ccc2c(c1)OCCO2)c1nc2ccccc2[nH]1 | – | – | – | – | – | –
CCOc1ccccc1N1CCN(Cc2cccc(OC)c2OC)CC1 | 58 | – | – | – | – | –
COc1cc(C2C(C#N)=C(N)Oc3cc(N(C)C)ccc32)cc2c1OCO2 (centres undefined) | – | – | – | – | – | 42.6
CCCCn1c(NC(=O)CC)c(C#N)c2nc3ccccc3nc21 | – | – | – | – | – | –
Oc1c(CN2CCOCC2)cc(COCc2ccccc2)c2cccnc12 | – | – | – | – | – | 43
Cc1noc(C)c1CSc1ccc2ccccc2n1 | – | – | – | – | – | –
COc1cccc(-c2nnc3n2N=C(c2cc(OC)ccc2OC)CS3)c1 | – | · | – | – | – | 44.1
OC1(C(F)(F)F)CC(O)(C(F)(F)F)n2nc(-c3ccccc3)cc2N1 (centres undefined) | – | – | – | – | – | –
CN1CCN(C2=C(Cl)C(=O)N(C3CCCCC3)C2=O)CC1 | – | – | – | 39.4 | – | –
CN(C)C(CNC(=O)CN1C(=O)NC2(CCc3ccccc32)C1=O)c1ccco1 (centres undefined) | – | – | – | – | – | –
Cc1cc(C)nc(SCc2nnc(SCc3ccccc3Cl)o2)n1 | – | – | – | – | – | –
O=C(Cn1cccc1C(=O)c1ccccc1)NCc1cccs1 | – | – | – | 29 | – | –
COc1ccc(N(CC(=O)NCc2ccccc2)S(=O)(=O)c2c(C)noc2C)cc1 | – | – | – | – | – | –
CCCn1c2ccccc2c2nnc(SCC(=O)Nc3ncccn3)nc21 | – | – | – | – | – | 31
O=C(CNS(=O)(=O)c1ccc(Br)s1)NCC1COc2ccccc2O1 (centres undefined) | – | – | – | – | – | –
O=C1c2ccccc2NC(c2ccco2)N1O (centres undefined) | – | – | – | – | – | –
COc1ccc(OC)c(CN2CCN(c3ccccc3OC)CC2)c1 | 53 | – | – | – | – | –
Cc1ccc(C)c(Cn2c(C(C)O)nc3ccccc32)c1 (centres undefined) | – | – | – | – | – | –
COc1cccc(N2CCN(Cc3coc4c(Cl)cc(Cl)cc4c3=O)CC2)c1 | – | – | – | 31.9 | – | –
Cc1[nH]c2ccc(C(=O)OCCN(C)C)cc2c1C | – | – | · | 31 | – | –
O=C(Nc1ccc(OC(F)F)c(Cl)c1)Nc1ccc2c(c1)OCO2 | 61 | – | – | – | – | –
COc1ccc(NC(=O)Cn2nc(C(F)(F)F)c3c2CCCC3)c(OC)c1 | – | – | – | – | – | –
O=C(CCCNS(=O)(=O)c1cccs1)N1CCN(c2ccc(F)cc2)CC1 | – | · | – | – | – | –
SMILES | 5-HT1A blocker | S1P3 ag | Ec RNAP inh | HTR1E agonist | 5HT1a ag | 5HT1E antag
Cc1ccc(C(=O)N2CCCC(c3nc4c(nnn4Cc4ccccc4)c(=O)[nH]3)C2)cc1 (centres undefined) | – | – | – | – | 21 | –
Cc1cccc2cc3c(NC(=O)c4ccccn4)nn(C)c3nc12 | – | 5.3 | – | – | – | –
O=C(CSC1=Nc2ccccc2C2=NC(CC(=O)NCc3ccco3)C(=O)N12)NCC1CCCO1 (centres undefined) | – | – | – | – | – | –
CCCCn1c(SCc2ccc(C(=O)OC)o2)nc2cc(S(N)(=O)=O)ccc21 | – | – | – | – | – | –
CCn1c(C)nc2cc(C(=O)OCCC(F)(F)F)ccc21 | – | – | – | – | 26 | –
CCOC(=O)c1c(NC(=O)CN2CCCCC2)sc2c1CCN(C(=O)OCC)C2 | – | – | – | – | – | –
O=C(NCCN1CCCCCC1)c1ccc(N2CCCC2=O)cc1 | – | – | – | – | – | –
Cc1ccc(CCNC(=O)CC2Oc3ccc(C)cc3NC2=O)cc1 (centres undefined) | – | – | – | – | – | –
Nc1nc(CSc2n[nH]c(-c3ccccc3)n2)nc(Nc2ccccc2)n1 | – | – | – | – | – | 30
Cc1nn(Cc2ccccc2)c2sc(C(=O)NCc3cccnc3)cc12 | – | – | – | – | 38.8 | –
CCn1c(SCC(=O)Nc2nccs2)nnc1-c1cc2cccc(OC)c2o1 | – | – | – | 11 | – | –
O=C(CCN1C(=O)COc2ccccc21)NCCN1CCN(c2cccc(Cl)c2)CC1 | – | – | – | 9.6 | – | –
CCn1c(SCC(=O)NC(=O)Nc2ccc3c(c2)OCCO3)nnc1-c1cccs1 | – | – | 22 | – | – | –
CCOc1ccc(N(CC)C(=O)COc2cc(=O)n(C)c3ccccc23)cc1 | – | – | – | – | – | –
c1ccc2[nH]c(CSc3ncnc4c3oc3ccccc34)nc2c1 | – | – | – | – | – | 38.0
CCN(CC)CCCNc1cc2n(c(=O)n1)CCc1cc(OC)c(OC)cc1-2 | – | – | – | – | – | –
COc1ccccc1N1CCN(c2cc(N3CCCC3)nc(C)n2)CC1 | – | – | – | – | – | –
CCOc1ccccc1CN1CCN(S(=O)(=O)CC)CC1 | – | – | – | – | – | –
COC(=O)c1[nH]c2cc(OC)c(OC)cc2c1NC(=O)CN1CCN(Cc2ccccc2)CC1 | – | – | – | – | – | 39
CCN(CC)C(=O)c1scc2c1OCCO2 | – | – | – | – | – | –
COc1ccc(-c2cc(C(F)(F)F)nc(N3CCN(C)CC3)n2)cc1 | – | · | – | 18 | – | –
Cc1noc(C)c1CSc1nc2ccccc2[nH]1 | – | – | · | – | 67 | –
CCOC(=O)C1=C(C)N=C2SC(C)C(=O)N2C1c1cccc(F)c1 (centres undefined) | · | – | – | – | – | –
COc1ccc(CC(=O)Nc2cccc(-c3nnc(-c4cccc(C)c4)o3)c2)cc1OC | 91.7 | – | – | – | – | 80.1
CCOC(=O)CN(C(=O)Cn1nnc(-c2ccc(C)cc2)n1)C(CC)C(=O)NC1CCCC1 (centres undefined) | – | – | – | – | – | –
COc1ccc(-c2nnc3n2N=C(c2cccc(Br)c2)CS3)cc1OC | – | – | – | – | – | –
Fc1ccccc1CSc1nnnn1-c1ccc2c(c1)OCO2 | – | – | – | – | – | 35.0
